Bioassay records: PubChem BioAssay, The Scripps Research Institute Molecular Screening Center
ADAM10 inh: human ADAM10 inhibitors, primary screen, biochemical, QFRET, HTS; Disintegrin and metalloproteinase domain-containing protein 10 (Homo sapiens), O14672; recombinant ADAM10, EDANS/DABCYL FRET peptide cleavage, 3 h; inhibition, % at 7 µM; actives 0.62% (n = 370,000); AID 720582, 2013;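 active = inhibition above a per-campaign cutoff equal to the mean of compounds falling between control-based bounds plus 3 SD, cut at about 20% in these data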;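 also: 0% = DMSO wells while the 100% control is not disclosed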
DDE Tn7 FP inh: inhibitors of Tn7 peptide binding to fibrin DD(E), primary screen, biochemical, fluorescence polarization, human fibrin, Tn7 probe. Fibrinogen beta chain (Homo sapiens), P02675. FP displacement of FITC-Tn7 peptide from fibrin DD(E); 0% = median of compound wells per plate. inhibition, % at 8.3 µM. actives 0.13% (n = 370,000). AID 720508, 2013;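 active = inhibition above the mean of compounds falling within the control limits plus 3 SD of them, cut at about 14% in these data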;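 also: 0% = plate median of compound wells and 100% = 10 µM Aha-Tn7 peptide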
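Test system: human clot-derived fibrin DD(E) complex / Quantity: 2 µM final DD(E) protein / Incubation: 10 min plus 3 h, room temperature / Measured by: fluorescence polarization / Benchmarks: high control of 10 µM Aha-Tn7 peptide / Replicates: singlicate testing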
DDE Tn6 FP inh: inhibitors of Tn6 peptide binding to fibrin DD(E), primary screen, biochemical, fluorescence polarization, human fibrin, Tn6 probe | Fibrinogen beta chain (Homo sapiens), P02675 | Fibrin DD(E) TRITC-Tn6 fluorescence polarization displacement | inhibition, % at 8.3 µM | actives 0.21% (n = 370,000) | AID 720509, 2013;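 active = inhibition above a per-campaign cutoff: mean of compounds within control limits plus 3 SD, cut at about 15% in these data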;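 also: 0% = median of all compound wells on the plate and 100% = blocking peptide control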
PLC-beta3 inh: human PLC-beta3 inhibitors, primary screen, biochemical, fluorescence; 1-phosphatidylinositol 4,5-bisphosphate phosphodiesterase beta-3 (Homo sapiens), Q01970; actives 0.18% (n = 370,000); AID 720704, 2013; Purified PLC-beta3, fluorogenic substrate; inhibition, % at 12.2 µM; in the data active = inhibition above about 11%;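 also: 0% = median of compound wells on plate and 100% = full blocker control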
Target sequence (Q01970 whole entry, looked up): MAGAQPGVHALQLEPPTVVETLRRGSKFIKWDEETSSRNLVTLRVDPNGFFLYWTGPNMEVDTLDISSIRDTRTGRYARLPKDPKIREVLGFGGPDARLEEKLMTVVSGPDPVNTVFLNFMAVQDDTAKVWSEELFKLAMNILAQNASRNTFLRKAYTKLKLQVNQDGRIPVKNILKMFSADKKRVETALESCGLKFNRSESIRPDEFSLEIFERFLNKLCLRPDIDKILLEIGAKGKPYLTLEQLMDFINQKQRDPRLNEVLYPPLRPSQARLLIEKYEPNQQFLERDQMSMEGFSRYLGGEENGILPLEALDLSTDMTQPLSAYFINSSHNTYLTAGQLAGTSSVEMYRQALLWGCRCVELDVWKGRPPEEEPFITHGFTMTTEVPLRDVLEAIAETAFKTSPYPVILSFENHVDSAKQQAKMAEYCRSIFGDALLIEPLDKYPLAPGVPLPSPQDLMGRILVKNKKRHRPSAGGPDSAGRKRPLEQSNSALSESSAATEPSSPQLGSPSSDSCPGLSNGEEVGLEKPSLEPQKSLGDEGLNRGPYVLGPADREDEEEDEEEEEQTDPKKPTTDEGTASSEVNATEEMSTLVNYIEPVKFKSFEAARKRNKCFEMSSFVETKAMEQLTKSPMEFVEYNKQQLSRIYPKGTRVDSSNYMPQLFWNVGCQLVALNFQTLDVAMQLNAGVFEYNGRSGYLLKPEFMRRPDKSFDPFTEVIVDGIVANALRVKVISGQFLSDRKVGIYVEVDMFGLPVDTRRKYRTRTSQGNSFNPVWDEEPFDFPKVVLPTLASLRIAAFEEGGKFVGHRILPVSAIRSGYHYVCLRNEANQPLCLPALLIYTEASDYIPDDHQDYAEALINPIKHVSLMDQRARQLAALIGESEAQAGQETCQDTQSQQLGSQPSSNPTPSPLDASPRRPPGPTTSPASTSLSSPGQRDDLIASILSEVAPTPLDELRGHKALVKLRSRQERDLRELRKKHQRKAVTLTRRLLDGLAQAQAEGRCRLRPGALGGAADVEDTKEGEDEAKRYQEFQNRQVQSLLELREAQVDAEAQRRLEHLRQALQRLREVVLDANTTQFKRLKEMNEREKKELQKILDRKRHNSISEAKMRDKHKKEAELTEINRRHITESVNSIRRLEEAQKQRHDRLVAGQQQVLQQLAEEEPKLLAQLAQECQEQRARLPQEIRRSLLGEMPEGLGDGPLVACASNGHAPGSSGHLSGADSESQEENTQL
ADAM17 inh: ADAM17 inhibitors, primary screen, biochemical, QFRET; actives 0.83% (n = 370,000); inhibition, % at 6.95 µM; recombinant ADAM17, EDANS/DABCYL FRET peptide cleavage; Disintegrin and metalloproteinase domain-containing protein 17 (Homo sapiens), P78536;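 active = inhibition above the mean of compounds lying between control limits plus 3 SD, set per campaign, cut at about 8.5% in these data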;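 also: 0% = DMSO-only wells as the low control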
PLCg1 inh: PLC-gamma1 enzyme inhibitors, primary screen, biochemical, fluorescence, purified enzyme. fluorogenic substrate. AID 720700, 2013. actives 0.84% (n = 370,000). 1-phosphatidylinositol 4,5-bisphosphate phosphodiesterase gamma-1 (Homo sapiens), P19174. inhibition, % at 12.2 µM; in the data active = inhibition above about 9.5%
ADAM10 counter: ADAM10 inhibitors, counter-screen for ADAM17 exosite inhibitor project, biochemical, FRET, human ADAM10; shares compounds with ADAM17 inh; recombinant ADAM10, EDANS/DABCYL FRET peptide cleavage, 3 h; inhibition, % at 6.95 µM; actives 47% (n = 2,900); AID 743256, 2014;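 active = mean inhibition over the triplicate runs exceeds the activity threshold set in the earlier primary screen, cut at about 20% in these data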;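 also: 0% = DMSO wells and 100% = marimastat wells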
ADAM17 confirm: ADAM17 inhibitors, hit retest, confirmation, biochemical, QFRET peptide cleavage; inhibition, % at 6.95 µM; AID 743257, 2014; actives 65% (n = 2,900); recombinant ADAM17, EDANS/DABCYL QFRET peptide cleavage; shares compounds with ADAM17 inh;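 active = mean inhibition across replicates above the hit cutoff set in the primary screen, cut at about 8.5% in these data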;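 also: 0% = DMSO wells and 100% = marimastat wells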
Active calls of the source: *; x = not tested or not shown. Rows were chosen to be rich in hits. Some 2.3% of all compounds tested hit in one or more screens of this group.

SMILES | ADAM10 inh | DDE Tn7 FP inh | DDE Tn6 FP inh | PLC-beta3 inh | ADAM17 inh | PLCg1 inh | ADAM10 counter | ADAM17 confirm
COc1cc(OC)cc(C(=O)NCC(=O)NCCN2C(=O)S/C(=C\c3ccccc3Cl)C2=O)c1 | 2 | -4 | -2 | -1 | 0 | -2 | x | x
CC1Cc2nc(SCC(=O)NCc3ccccc3)n(Cc3ccccc3)c(=O)c2S1 (centres undefined) | 1 | -5 | 0 | 0 | 2 | 6 | x | x
CCC(C)(C)c1ccc(OCCCC[n+]2cccc(C)c2)c(C(C)(C)CC)c1 | 9 | -9 | -5 | 5 | 9.4* | 9 | 11 | 6
CCOC(=O)[C@]12CCCCC/C=C\1N(Cc1ccc(OC)cc1)C(=O)[C@H]2CC(=O)N1CCC(c2ccccc2)CC1 | 11 | -10 | -3 | 6 | 9.4* | 7 | 11 | 7
O=C(c1ccccc1Cl)N1N=C(c2cccs2)CC1c1cccc(O)c1 (centres undefined) | 11 | -7 | -6 | -5 | 9.0* | 1 | 3 | 3
CC(C)N1CCCCC(NC(=O)c2c(F)cccc2F)C1=O (centres undefined) | -2 | 2 | 5 | 4 | 0 | 2 | x | x
COC(=O)[C@]12C[C@H](CC(=O)NCc3cccc4ccccc34)C(=O)N(Cc3ccccc3)C1=C[C@H](C1CCCC1)O[C@@H]2C | 5 | -6 | 5 | 0 | 1 | 1 | x | x
CCC[C@H]1[C@@H](OC(=O)Oc2ccc([N+](=O)[O-])cc2)CC[C@@]23CCCN2C(=O)CCC[C@@H]13 | -2 | 4 | 2 | 3 | -2 | 2 | x | x
COc1cccc(C2(O)CCN(C(=O)C3CC3)CC2)c1 | 2 | -1 | 7 | 5 | -1 | 2 | x | x
CCCC#Cc1ccc(CC[C@H]2O[C@H]3CC[C@@H](CO)O[C@H]3C[C@H]2NC(=O)CN2CCOCC2)cc1 | -3 | -1 | 0 | 1 | 3 | 1 | x | x
CC(=O)NC(c1cccs1)c1cc([N+](=O)[O-])c2cccnc2c1O (centres undefined) | 15 | 2 | 5 | 6 | 11* | 3 | 36* | 19*
COc1ccc(CN(CC#Cc2ccc(C)cc2)C(N)=NC(=O)CCc2ccccc2)c(OC)c1 | 13 | -8 | -1 | -6 | 6 | -1 | x | x
COc1ccc(C[C@H]2CN3C(=NC[C@@H]3C)N2CCNC(=O)CCC2CCCCC2)cc1 | 18 | -9 | -3 | 5 | 11* | 7 | -11 | -1
CCCOc1ccc(C(C)=O)cc1CC(C(N)=O)C(N)=O | 1 | -10 | -1 | 1 | -2 | -1 | x | x
O=C(Nc1cccc(OC(F)(F)F)c1)C1Cc2c(-c3ccc(Cl)cc3)ccnc2O1 (centres undefined) | 8 | 2 | 1 | -3 | 10* | 2 | 17 | 9
Cc1ccccc1NC(=O)Cc1nc(COC(=O)c2ccc(Cl)nc2)cs1 | -10 | -6 | -5 | -14 | 8.7* | -5 | 7 | 5
CCOC(=O)c1c(NC(=O)CSc2c[nH]c3ccccc23)sc2c1CCCC2 | 9 | -4 | 1 | -3 | 9.7* | 1 | 24* | 17*
CC(C)COc1cccc(C(=O)Nc2ccc(S(=O)(=O)N3CCOCC3)cc2)c1 | 14 | -6 | -4 | -2 | 9.1* | 5 | 27* | 17*
COc1cccc(Cn2cc(COC(=O)NCCc3ccccc3)nn2)c1 | -2 | 8 | 8 | -1 | 2 | -5 | x | x
CCC(C)[C@H](N)c1nnc(SCC(=O)c2ccc(Cl)cc2)o1 (some centres undefined) | 15 | -9 | -10 | -6 | 9.2* | -5 | -8 | 0
COC(=O)C1=C(C)N(Cc2cccc(C(F)(F)F)c2)C(=NCc2ccc3c(c2)OCO3)NC1c1ccc(F)cc1 (centres undefined) | -7 | -5 | -5 | 0 | 9.9* | 7 | 19 | 12*
CC(C)(C)OC(=O)C1[C@H](O)C=CC[C@H]1S(=O)c1ccccc1 (some centres undefined) | -7 | 0 | -3 | 0 | -5 | -1 | x | x
O=C(CSc1nc2ccccc2nc1N1CCCCC1)NCc1ccc(Cl)cc1Cl | 2 | -3 | 3 | 0 | -3 | -1 | x | x
O=C(Nc1ccc(F)cc1)OCCN1C(=O)CCC12CCC(c1ccc(Cl)cc1)CC2 (centres undefined) | 1 | -8 | 2 | 0 | 1 | 4 | x | x
CC1(O)N(Cc2ccccc2)C(=O)OC12CCCCC2 (centres undefined) | 7 | -9 | 1 | 5 | 9.1* | 6 | 12 | 14*
SMILES | ADAM10 inh | DDE Tn7 FP inh | DDE Tn6 FP inh | PLC-beta3 inh | ADAM17 inh | PLCg1 inh | ADAM10 counter | ADAM17 confirm
O=C(CN1CCN(c2cccc(C(F)(F)F)c2)CC1)Nc1cccc(C(F)(F)F)c1 | 13 | 2 | -2 | -2 | 8.8* | 5 | 24* | 12*
COC(=O)C1CN(Cc2cn(Cc3ccc(F)cc3)nn2)CCS(=O)(=O)N1Cc1ccc(C)cc1 (centres undefined) | 0 | -2 | 4 | -1 | -2 | 1 | x | x
O=C(c1ccncc1)N(c1ccc2oc3c(c2c1)CCCC3)S(=O)(=O)c1ccc(F)cc1 | 17 | -5 | 4 | 2 | 8.8* | 1 | 9 | 7
OCCOCCn1c(C2CCCN2c2nc(-c3ccc(F)cc3)cs2)nc2cc(C(F)(F)F)ccc21 (centres undefined) | 12 | -2 | -2 | -1 | 9.9* | 3 | 7 | 7
C=CC[C@@H](CC(=O)N(CCO)Cc1ccccc1)C(=O)N[C@H](COC(=O)[C@@H](CC=C)CC(=O)OC(C)(C)C)Cc1ccccc1 | 28* | -1 | 9 | 5 | 18* | 8 | 39* | 18*
COc1ccc(CCNc2oc(COc3ccc(Br)cc3)nc2C#N)cc1OC | 18 | -9 | 1 | -1 | 10* | 6 | 34* | 19*
O=C(O)c1ccc(NC(=O)c2cccc(S(=O)(=O)Nc3ccc(C(=O)O)cc3)c2)cc1 | -6 | -3 | 5 | -1 | -5 | -2 | x | x
Cc1cccc(NC(=O)C2(c3ccc([N+](=O)[O-])cc3)CCCC2)c1 | -4 | -5 | 5 | 5 | 9.3* | 3 | 10 | 7
